GSTO1 inh – blocks human GSTO1 in RBBP9 counter-screen | P78417 | recombinant GSTO1, activity-based probe fluorescence polarization | inhibition, % at 5.96 µM | 300,000 tested, 1.1% active | AID 1974;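 active = inhibition above the campaign mean inhibition plus 3 SD, cut at about 35% in these data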;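 note: 0% = GSTO1-1 with DMSO and 100% = wells lacking GSTO1-1 enzyme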
Target sequence (P78417 whole entry, looked up): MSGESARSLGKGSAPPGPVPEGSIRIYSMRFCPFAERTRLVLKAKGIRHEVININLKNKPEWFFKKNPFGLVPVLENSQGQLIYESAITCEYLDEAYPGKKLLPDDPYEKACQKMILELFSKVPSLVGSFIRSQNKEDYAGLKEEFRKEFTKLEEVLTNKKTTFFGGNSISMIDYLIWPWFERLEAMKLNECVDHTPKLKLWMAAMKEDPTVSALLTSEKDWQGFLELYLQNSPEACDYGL
Apaf1 inhib – human Apaf-1 inhibition; O14727; reconstituted apoptosome caspase-3 activity, DEVD-Rh110 fluorescence; inhibition, % at 20 µM; 330,000 tested, 0.71% active; active = inhibition of at least 40% at 20 µM;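 note: plate controls were DMSO wells for no effect and DEVD-CHO caspase inhibitor wells for full effect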
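Medium: Hepes buffer, pH 7.5 / System: biochemical Apaf-1 apoptosome reconstitution / Measured by: Rh110 fluorescence, excitation 480 nm, emission 540 nm / Times: compound with Apaf-1, dATP, procaspase-3 30 min, then 50 min reaction, room temperature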
PP1 counter – blocks human PP1-alpha phosphatase, a PP5 counter-screen; P62136; purified PP1alpha, OMFP fluorescence; inhibition, % at 6.7 µM; 320,000 tested, 0.9% active; AID 2235;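 active = inhibition above the mean inhibition of all tested compounds plus 3 SD, computed separately for each screening campaign, cut at about 15% in these data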
TDP2 inh – blocks human TDP2 phosphodiesterase activity | O95551 | recombinant TDP2, T5PNP hydrolysis, p-nitrophenol absorbance 415 nm | inhibition, % at 12.8 µM | 370,000 tested, 0.34% active | AID 720702;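 active = inhibition above the mean of all tested compounds plus 3 SD, set per campaign, cut at about 25% in these data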;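 note: 0% = DMSO with enzyme and 100% = buffer with substrate but no TDP2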
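Read-out basis: percent inhibition. System: recombinant human TDP2. Buffer or medium: Mg2+-containing Tris-HCl buffer, pH 7.5. Repeats: single replicate. Timing: reaction 2 h, 37 °C. Benchmarks: high control without enzyme, low control DMSO plus TDP2. Probe or stimulus: 5 mM T5PNP. Doses: 12.8 µM only. Measured by: epi absorbance of p-nitrophenol freed from T5PNP by hydrolysis.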
PP5 primary – inhibitors of human protein phosphatase 5 (PP5). purified PP5c, OMFP substrate fluorescence. inhibition, % at 6.7 µM. 320,000 tested, 0.18% active. AID 1987;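 active = inhibition above the campaign's mean inhibition across all tested compounds plus 3 SD, cut at about 9.5% in these data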;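 note: 0% = DMSO only and 100% = 100 µM cantharidin control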
Apaf-1 inh conf2 – Apaf-1 inhibition, single-dose confirmed | shares compounds with Apaf1 inhib | reconstituted apoptosome, caspase-3 DEVD-Rh110 fluorescence | inhibition, % at 20 µM | 1,800 tested, 25% active;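 active = mean inhibition of at least 40% at 20 µM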;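 note: plate controls were DMSO wells for no effect and DEVD-CHO caspase inhibitor control wells for full effect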
Rh110 quench – counter-screen for Apaf-1 inhibitors: fluorescence interference; 1,800 tested, under 10 active; Rh110 fluorescence interference, quenched caspase reaction; shares compounds with Apaf1 inhib; activation (fluorescence interference), % at 20 µM;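 active = signal rise of 40% or more at 20 µM, treated as a fluorescence artifact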
Apaf1 inh interf – shows fluorescence interference in the Apaf-1 inhibitor assay format; fluorescence interference counterscreen, Apaf-1 assay format; shares compounds with Apaf1 inhib; 460 tested, under 10 active; IC50, µM; call rule not given here
An asterisk follows results filed as active; . = no result shown. Hits are enriched below; roughly 2.1% of the tested compounds scored in any of these assays.

SMILES	GSTO1 inh	Apaf1 inhib	PP1 counter	TDP2 inh	PP5 primary	Apaf-1 inh conf2	Rh110 quench	others
CCOc1ccc(NC(=O)CN(C)C(=O)c2ccc(COc3ccccc3)cc2)cc1OCC	.	48*	5	1	6	40*	4	Apaf1 inh interf=>100
Cc1ccccc1CC(=O)Nc1ccon1	2	-16	-2	-7	-1	.	.
CCn1c(SCC(=O)Nc2ccccc2-c2ccccc2)nnc1-c1cnccn1	.	.	.	0	.	.	.
CCCN(CC(=O)Nc1ccccc1OC)C(=O)CSc1ccc(Br)cc1C	.	57*	-1	6	2	40*	4	Apaf1 inh interf=>100
CCN(C(=O)[C@@H](C)[C@@H](O)c1ccc(C(C)=O)cc1)c1ccccc1	.	.	.	6	.	.	.
Cc1cc(N2CCCC2)ccc1NC(=O)COc1ccccc1	.	52*	.	-3	.	19	-2
CCOC(=O)C1=NOC(C(=O)Nc2nccs2)(C(=O)C2CC2)C1 (centres undefined)	.	.	.	2	.	.	.
CCC(CO)Oc1cc(NCc2ccc(C)c(C)c2)c2ncn(C(C)C)c2c1 (centres undefined)	.	34	.	1	.	.	.
O[C@H](COc1ccccc1)CN1CCC(C(O)(c2ccccc2)c2ccccc2)CC1	.	.	.	-15	.	.	.
COc1ccc(-c2nnc(SCC(=O)Nc3ccc4cn[nH]c4c3)n2Cc2ccco2)cc1	.	.	.	-1	.	.	.
CSCc1nnc(NC(=O)c2ccc(S(=O)(=O)N(C)C)cc2)o1	5	-15	6	-5	1	.	.
CCOc1ccc(C(=O)N/N=C/c2ccc(-c3ccc(S(=O)(=O)Nc4ncccn4)cc3)o2)cc1	-18	17	-1	12	0	.	.
O=C(Cc1cn(Cc2ccccc2)c2ccccc12)Nc1ccc(Nc2cccnc2)cc1	.	.	.	-16	.	.	.
C#CCOCCOCCOCCNc1nc(N2CCOCC2)nc(N2CCN(C(=O)CCCCCCCCCCNC(=O)[C@H]([C@@H](C)CC)n3cc(CCCCN=C(N)N)nn3)CC2)n1	-2	60*	15*	-7	-2	29	1
O=C(NC(=S)Nc1ccc(CN2CCCCC2)cc1)c1cccc(OCc2ccccc2)c1	-7	43*	3	-8	1	17	17
Oc1ccc(C=Nc2cccc3ncccc23)c(O)c1	15	87*	1	9	2	6	-91
c1ccc(C[C@H]2CN=C(Nc3ccccc3)N2CCCC2CCCCC2)cc1	.	47*	.	-8	.	1	3
C/C(=C\C(=S)Nc1ccccc1)Nc1cccc2ccccc12	1	97*	-11	4	-3	22	9
CSc1ccccc1NC(=O)COc1ccc2c(c1)OCO2	.	45*	.	-2	.	38	8
CCc1noc(C)c1C(=O)N1CCN(S(=O)(=O)c2c(C)cc(C)cc2C)CC1	.	57*	-5	-10	-1	39	5
COc1ccc(N2CCN(C(=O)c3ccc(COc4ccc5c(C)cc(=O)oc5c4)cc3)CC2)cc1	0	58*	1	13	1	17	5
CCOC(=O)N1CCN(S(=O)(=O)c2ccc(C(=O)N(CCCN(C)C)c3nc4ccc(CC)cc4s3)cc2)CC1	8	55*	8	-15	2	7	3
CCC1(c2ccccc2)NC(=O)N(CC(=O)Nc2cc(Cl)ccc2N2CCN(C)CC2)C1=O (centres undefined)	.	58*	1	-1	1	37	4
CCN(CC)CCn1c(SCC(=O)Nc2ccc3c(c2)CCC3)nc2ccccc2c1=O	.	51*	6	-9	5	7	8
CC1CCC2(CC1)CCN(CCCOC(=O)Nc1ccc3c(c1)OCO3)C2=O (centres undefined)	.	.	.	4	.	.	.
CN1CCCC1CCNc1ccc2sc3ccccc3c(=O)c2c1 (centres undefined)	15	44*	-1	8	-4	20	6
O=C(Nc1ccc(S(=O)(=O)Nc2nccs2)cc1)c1ccc(S(=O)(=O)N2CCOCC2)cc1	3	-2	-2	-9	2	.	.
O=C(Nc1ccc(Nc2ccncc2)cc1)c1ccc([N+](=O)[O-])cc1	6	0	0	6	1	.	.
